Laboratory results: ChEMBL document CHEMBL1143061, “Synthesis and antifungal activities of 5-(3,4,5-trimethoxyphenyl)-2-sulfonyl-1,3,4-thiadiazole and 5-(3,4,5-trimethoxyphenyl)-2-sulfonyl-1,3,4-oxadiazole derivatives” (Bioorg Med Chem, 2007)
In brackets after ≈: the same amount, converted by molar mass.

Tests used:
Sclerotinia sclerotiorum [1] = assay: Antifungal activity against Sclerotinia sclerotiorum at 50 ug/mL; format: functional
Fusarium graminearum [2] = assay: Antifungal activity against Gibberella zeae at 50 ug/mL; format: functional
Botrytis cinerea [3] = assay: Antifungal activity against Botrytis cinerea at 50 ug/mL; format: functional
Botrytis cinerea [4] = assay: Antifungal activity against Botrytis cinerea; format: functional, organism-based
Cytospora = assay: Growth inhibition of Cytospora mandshurica; format: functional
Rhizoctonia solani = assay: Growth inhibition of Rhizoctonia solani; format: functional, organism-based
In short: (§1)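 In vitro inhibition of mycelial growth, with hymexazol as the reference fungicide. The EC50, the concentration that inhibits growth by 50%, was read from a dose–response curve. Results come from three separate experiments, each run in triplicate.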

Fusarium oxysporum = assay: Growth inhibition of Fusarium oxysporum; format: functional, organism-based; in short: as §1
Sclerotinia sclerotiorum [5] = assay: Antifungal activity against Sclerotinia sclerotiorum; format: functional, organism-based
[6] = test system: Colletotrichum gloeosporioides; assay: Growth inhibition of Colletotrichum gloeosporioides; format: functional, organism-based
Phytophthora infestans = assay: Growth inhibition of Phytophthora infestans; format: functional, organism-based
Pyricularia oryzae = assay: Growth inhibition of Pyricularia oryzae; format: functional, organism-based
Fusarium graminearum [7] = assay: Antifungal activity against Gibberella zeae; format: functional, organism-based
In short: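 In vitro inhibition of fungal mycelial growth. EC50 read from the dose–response curve. Three separate experiments, each in triplicate. Hymexazol was the standard reference.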

Pyricularia grisea = assay: Growth inhibition of Pyricularia grisea; format: functional, organism-based

SMILES	inhibition at 50 µg/mL (Sclerotinia sclerotiorum [1])	inhibition at 50 µg/mL (Fusarium graminearum [2])	inhibition at 50 µg/mL (Botrytis cinerea [3])	other results
C=CCS(=O)(=O)c1nnc(-c2cc(OC)c(OC)c(OC)c2)s1	40.5%	14%	47.3%	–
COc1cccc(CS(=O)(=O)c2nnc(-c3cc(OC)c(OC)c(OC)c3)s2)c1	74.5%	43.2%	53.4%	–
CCCS(=O)(=O)c1nnc(-c2cc(OC)c(OC)c(OC)c2)o1	64%	59%	59.4%	–
CCOC(=O)CS(=O)(=O)c1nnc(-c2cc(OC)c(OC)c(OC)c2)o1	79.9%	52%	81.9%	–
COc1cccc(CS(=O)(=O)c2nnc(-c3cc(OC)c(OC)c(OC)c3)o2)c1	40.6%	5.7%	38.1%	–
CCS(=O)(=O)c1nnc(-c2cc(OC)c(OC)c(OC)c2)o1	100%	–	100%	EC50 (Botrytis cinerea [4]): 2.9 µg/mL (≈ 8.83 µM); EC50 (Cytospora): 20.5 µg/mL (≈ 62.4 µM); EC50 (Rhizoctonia solani): 45.6 µg/mL (≈ 139 µM); EC50 (Fusarium oxysporum): 18 µg/mL (≈ 54.8 µM); EC50 (Sclerotinia sclerotiorum [5]): 4.3 µg/mL (≈ 13.1 µM); EC50 [6]: 26.3 µg/mL (≈ 80.1 µM)
C=CCS(=O)(=O)c1nnc(-c2cc(OC)c(OC)c(OC)c2)o1	40.9%	26.4%	40.9%	–
COc1cc(-c2nnc(S(=O)(=O)Cc3ccc([N+](=O)[O-])cc3)o2)cc(OC)c1OC	62.2%	42.1%	76.8%	–
COc1cc(-c2nnc(S(=O)(=O)Cc3ccc(Cl)nc3)s2)cc(OC)c1OC	21.3%	-1.1%	25.9%	–
COc1cc(-c2nnc(S(=O)(=O)Cc3ccccc3)s2)cc(OC)c1OC	22.9%	8.3%	27.5%	–
CCOC(=O)CS(=O)(=O)c1nnc(-c2cc(OC)c(OC)c(OC)c2)s1	49.4%	21.1%	49.7%	–
COc1cc(-c2nnc(S(=O)(=O)Cc3cccc([N+](=O)[O-])c3)o2)cc(OC)c1OC	38.3%	11.8%	40.7%	–
COc1ccc(CS(=O)(=O)c2nnc(-c3cc(OC)c(OC)c(OC)c3)o2)cc1	58.5%	33.9%	58.5%	–
COc1cc(-c2nnc(S(=O)(=O)Cc3ccc(F)cc3)o2)cc(OC)c1OC	62.7%	28.1%	41.6%	–
COc1cc(-c2nnc(S(=O)(=O)Cc3ccccc3Cl)o2)cc(OC)c1OC	39.6%	11.9%	26.1%	–
COc1ccccc1CS(=O)(=O)c1nnc(-c2cc(OC)c(OC)c(OC)c2)o1	37.2%	23.7%	42.3%	–
COc1cc(-c2nnc(S(=O)(=O)Cc3cccc(F)c3)o2)cc(OC)c1OC	38.3%	9.3%	35.8%	–
COc1cc(-c2nnc(S(=O)(=O)Cc3ccccc3F)o2)cc(OC)c1OC	33.4%	18.2%	52.3%	–
COc1cc(-c2nnc(S(=O)(=O)Cc3ccc(Cl)cc3)o2)cc(OC)c1OC	35.5%	23.3%	30.8%	–
COc1cc(-c2nnc(S(=O)(=O)Cc3ccc(Cl)nc3)o2)cc(OC)c1OC	67.9%	38.9%	60.3%	–
COc1cc(-c2nnc(S(C)(=O)=O)o2)cc(OC)c1OC	100%	55.8%	100%	EC50 (Phytophthora infestans): 83.2 µg/mL (≈ 265 µM); EC50 (Botrytis cinerea [4]): 11.7 µg/mL (≈ 37.2 µM); EC50 (Cytospora): 80.5 µg/mL (≈ 256 µM); EC50 (Pyricularia oryzae): 90.7 µg/mL (≈ 289 µM); EC50 (Fusarium graminearum [7]): 28.8 µg/mL (≈ 91.6 µM); EC50 (Pyricularia grisea): 30.8 µg/mL (≈ 98 µM); EC50 (Rhizoctonia solani): 93.3 µg/mL (≈ 297 µM); EC50 (Fusarium oxysporum): 24.5 µg/mL (≈ 77.9 µM); EC50 (Sclerotinia sclerotiorum [5]): 12.5 µg/mL (≈ 39.8 µM); EC50 [6]: 21.8 µg/mL (≈ 69.4 µM)
COc1cc(-c2nnc(S(C)(=O)=O)s2)cc(OC)c1OC	40.7%	11.6%	27.1%	–
COc1cc(-c2nnc(S(=O)(=O)Cc3ccc([N+](=O)[O-])cc3)s2)cc(OC)c1OC	20%	-1.8%	30.3%	–
CCCS(=O)(=O)c1nnc(-c2cc(OC)c(OC)c(OC)c2)s1	38.1%	13.5%	33.5%	–
COc1cc(-c2nnc(S(=O)(=O)Cc3ccc(Cl)cc3)s2)cc(OC)c1OC	20.3%	5.5%	20.8%	–
COc1cc(-c2nnc(S(=O)(=O)Cc3ccccc3)o2)cc(OC)c1OC	71.2%	54.9%	67.3%	–
Cc1cc(O)no1 [HYMEXAZOL]	77.5%	52.9%	75.4%	EC50 (Rhizoctonia solani): 52.1 µg/mL (≈ 526 µM); EC50 (Fusarium oxysporum): 29.1 µg/mL (≈ 294 µM)
